# Reference: ChEMBL document CHEMBL4680121, “Development of (4-methoxyphenyl)-1H-tetrazol-5-amine regioisomers as a new class of selective antitubercular agents” (Eur J Med Chem, 2020)
# What was measured:
# HaCaT [1] = assay: Cytotoxicity against human HaCaT cells assessed as reduction in cell viability at 100 uM measured after 72 hrs by MTT assay; format: cell-based
# In short: (§1)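 MTT viability assay on cells grown in DMEM with 10% heat-inactivated FBS, penicillin/streptomycin and 20 mM HEPES at 37 °C/5% CO2. Cells were seeded at 1×10^4 per well and allowed to adhere for 24 h, then the medium was refreshed. Compounds were added at 20–140 μM for 72 h at 37 °C, followed by MTT (0.5 mg/mL in serum-free medium) for 4 h. Untreated cells served as control. IC50 is the concentration giving 50% growth inhibition versus control.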
# Mycobacterium avium = assay: Antimycobacterial activity against Mycobacterium avium assessed as inhibition of microbial growth incubated for 1 week by MABA method; format: functional; conditions: 168 h, time 1 weeks
# In short: (§2)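 Microplate Alamar Blue assay in Middlebrook 7H9 broth with 10% OADC. Inoculum from fresh LJ culture was adjusted to McFarland 1 and diluted 1:20. DMSO stocks were two-fold serially diluted to final 0.125–512 µg/ml, with growth and sterile controls. Plates ran 1 week at 37 °C, then Alamar blue was added for 24 h. MIC is the lowest concentration preventing the blue-to-pink change.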
# Escherichia coli = assay: Antibacterial activity against Escherichia coli ATCC 25922 assessed as bacterial growth inhibition measured after 18 hrs by two-fold serial microdilution method; format: functional
# In short: (§3)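 Two-fold serial broth microdilution in MH II medium following modified CLSI procedures. Compounds were dissolved in DMSO and diluted in medium to at most 1% solvent, tested from 0.03125 to 512 μg/ml. Final inoculum 10^6 CFU/ml. MIC was taken as the lowest concentration with no visible growth after 18 h at 35 °C.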
# [2] = test system: Mycobacterium scrofulaceum; assay: Antibacterial activity against Mycobacterium scrofulaceum assessed as inhibition of microbial growth incubated for 1 week by MABA method; format: functional; conditions: 168 h, time 1 weeks
# In short: (§4)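 Microplate Alamar Blue assay using two-fold serial microdilution in Middlebrook 7H9 broth with 10% OADC, compounds 0.125–512 µg/ml from DMSO stocks. Inoculum came from fresh LJ culture, was adjusted to McFarland 1 and diluted 1:20. Plates were incubated 1 week at 37 °C, Alamar blue was added and plates were re-incubated 24 h. MIC was the lowest concentration preventing the blue-to-pink change. Each plate carried growth and sterile controls.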
# [3] = test system: Staphylococcus epidermidis; assay: Antibacterial activity against Staphylococcus epidermidis ATCC 35984/RP62A assessed as bacterial growth inhibition measured after 18 hrs by two-fold serial microdilution method; format: functional; in short: as §3
# Klebsiella pneumoniae = assay: Antibacterial activity against Klebsiella pneumoniae ATCC 10031 assessed as bacterial growth inhibition measured after 18 hrs by two-fold serial microdilution method; format: functional; in short: as §3
# [4] = test system: Mycobacterium tuberculosis; assay: Antitubercular activity against Mycobacterium tuberculosis H37Rv ATCC 25618 assessed as inhibition of microbial growth incubated for 1 week by MABA method; format: functional; conditions: H37Rv ATCC 25618, 168 h, time 1 weeks; in short: as §2
# [5] = test system: Mycobacterium tuberculosis; assay: Antitubercular activity against Mycobacterium tuberculosis Spec.192 assessed as inhibition of microbial growth incubated for 1 week by MABA method; format: functional; conditions: Mycobacterium tuberculosis, 192, 168 h; time 1 weeks; in short: as §2
# Staphylococcus aureus [6] = assay: Antibacterial activity against Staphylococcus aureus NCTC 4163 assessed as bacterial growth inhibition measured after 18 hrs by two-fold serial microdilution method; format: functional; in short: as §3
# V79 [7] = assay: Cytotoxicity against Chinese Hamster V79 cells assessed as reduction in cell viability at 100 uM measured after 72 hrs by MTT assay; format: cell-based, Cricetulus griseus; conditions: v79, 72 h; in short: as §1
# Pseudomonas aeruginosa [8] = assay: Antibacterial activity against Pseudomonas aeruginosa NCTC 6749 assessed as bacterial growth inhibition measured after 18 hrs by two-fold serial microdilution method; format: functional; in short: as §3
# Pseudomonas aeruginosa [9] = assay: Antibacterial activity against Pseudomonas aeruginosa PAO1 assessed as bacterial growth inhibition measured after 18 hrs by two-fold serial microdilution method; format: functional; in short: as §3
# Mycobacterium xenopi = assay: Antibacterial activity against Mycobacterium xenopi assessed as inhibition of microbial growth incubated for 1 week by MABA method; format: functional; conditions: 168 h, time 1 weeks; in short: as §4
# [10] = test system: Staphylococcus epidermidis; assay: Antibacterial activity against Staphylococcus epidermidis ATCC 1457 assessed as bacterial growth inhibition measured after 18 hrs by two-fold serial microdilution method; format: functional; in short: as §3
# [11] = test system: Mycolicibacterium fortuitum; assay: Antibacterial activity against Mycobacterium fortuitum assessed as inhibition of microbial growth incubated for 1 week by MABA method; format: functional; conditions: 168 h, time 1 weeks; in short: as §4
# HaCaT [12] = assay: Cytotoxicity against human HaCaT cells assessed as reduction in cell viability measured after 72 hrs by MTT assay; format: cell-based; in short: as §1
# Proteus vulgaris = assay: Antibacterial activity against Proteus vulgaris NCTC 4635 assessed as bacterial growth inhibition measured after 18 hrs by two-fold serial microdilution method; format: functional; in short: as §3
# [13] = test system: Staphylococcus epidermidis; assay: Antibacterial activity against Staphylococcus epidermidis ATCC 12228 assessed as bacterial growth inhibition measured after 18 hrs by two-fold serial microdilution method; format: functional; in short: as §3
# Mycobacterium kansasii = assay: Antibacterial activity against Mycobacterium kansasii assessed as inhibition of microbial growth incubated for 1 week by MABA method; format: functional; conditions: 168 h, time 1 weeks; in short: as §4
# V79 [14] = assay: Cytotoxicity against Chinese Hamster V79 cells assessed as reduction in cell viability measured after 72 hrs by MTT assay; format: cell-based; conditions: Cricetulus griseus, V79, 72 h; in short: as §1
# Staphylococcus aureus [15] = assay: Antibacterial activity against Staphylococcus aureus ATCC 6538 assessed as bacterial growth inhibition measured after 18 hrs by two-fold serial microdilution method; format: functional; in short: as §3
# [16] = test system: Mycobacterium intracellulare; assay: Antimycobacterial activity against Mycobacterium intracellulare assessed as inhibition of microbial growth incubated for 1 week by MABA method; format: functional; conditions: 168 h, time 1 weeks; in short: as §4
Compound,Activity (HaCaT [1]),MIC (Mycobacterium avium) [µg/mL],MIC (Escherichia coli) [µg/mL],MIC [2] [µg/mL],MIC [3] [µg/mL],MIC (Klebsiella pneumoniae) [µg/mL],MIC [4] [µg/mL],MIC [5] [µg/mL],MIC (Staphylococcus aureus [6]) [µg/mL],Activity (V79 [7]),MIC (Pseudomonas aeruginosa [8]) [µg/mL],MIC (Pseudomonas aeruginosa [9]) [µg/mL],MIC (Mycobacterium xenopi) [µg/mL],MIC [10] [µg/mL],MIC [11] [µg/mL],IC50 (HaCaT [12]) [µM],MIC (Proteus vulgaris) [µg/mL],MIC [13] [µg/mL],IC50 (V79 [14]) [µM],MIC (Staphylococcus aureus [15]) [µg/mL],also measured
COc1ccc(-n2nnnc2Nc2ccccc2Br)cc1,Non-Toxic,256,> 256,256,256,> 256,64,64,256,Non-Toxic,> 256,> 256,512,256,256,137,> 256,128,239,256,MIC (Mycobacterium kansasii): 512 µg/mL; MIC [16]: 128 µg/mL
COc1ccc(-n2nnnc2Nc2ccccc2F)cc1,Non-Toxic,,> 256,,> 256,> 256,16,16,> 256,Non-Toxic,> 256,> 256,,> 256,,111,> 256,> 256,115,> 256,
COc1ccc(-n2nnnc2Nc2cccc(Cl)c2)cc1,Non-Toxic,256,> 256,512,> 256,> 256,32,32,> 256,Non-Toxic,> 256,> 256,> 512,> 256,256,141,> 256,> 256,243,> 256,MIC (Mycobacterium kansasii): 512 µg/mL; MIC [16]: 128 µg/mL
COc1ccc(-n2nnnc2Nc2ccccc2Cl)cc1,Non-Toxic,128,> 256,32,256,> 256,8,8,32,Non-Toxic,> 256,> 256,512,64,256,134,64,128,246,32,MIC (Mycobacterium kansasii): 512 µg/mL; MIC [16]: 128 µg/mL
COc1ccc(-n2nnnc2Nc2ccc(Cl)cc2)cc1,Non-Toxic,> 512,> 256,> 512,128,> 256,16,16,128,Non-Toxic,> 256,> 256,512,128,> 512,143,128,64,245,128,MIC (Mycobacterium kansasii): > 512 µg/mL; MIC [16]: 32 µg/mL
COc1ccc(Nc2nnnn2-c2ccccc2F)cc1,Non-Toxic,256,256,32,64,256,16,16,64,Non-Toxic,256,256,128,64,256,122,256,64,212,64,MIC (Mycobacterium kansasii): 256 µg/mL; MIC [16]: 128 µg/mL
COc1ccc(-n2nnnc2Nc2ccc(F)cc2)cc1,Non-Toxic,256,> 256,32,128,> 256,32,32,128,Non-Toxic,128,> 256,> 512,128,512,155,128,64,236,128,MIC (Mycobacterium kansasii): 512 µg/mL; MIC [16]: 16 µg/mL
COc1ccc(Nc2nnnn2-c2ccccc2Br)cc1,Non-Toxic,> 512,> 256,128,> 256,> 256,16,16,> 256,Non-Toxic,> 256,> 256,> 512,> 256,> 512,105,> 256,> 256,119,> 256,MIC (Mycobacterium kansasii): 256 µg/mL; MIC [16]: 256 µg/mL
COc1ccc(Nc2nnnn2-c2cccc(Br)c2)cc1,Non-Toxic,64,> 256,32,> 256,> 256,16,16,> 256,Non-Toxic,> 256,> 256,512,> 256,512,107,> 256,> 256,124,> 256,MIC (Mycobacterium kansasii): 512 µg/mL; MIC [16]: > 256 µg/mL
COc1ccc(Nc2nnnn2-c2ccc(F)cc2)cc1,Non-Toxic,> 512,256,64,128,> 256,8,8,64,Non-Toxic,256,256,256,128,> 512,101,256,64,145,64,MIC (Mycobacterium kansasii): 512 µg/mL; MIC [16]: 512 µg/mL
COc1ccc(Nc2nnnn2-c2ccccc2Cl)cc1,Non-Toxic,512,256,32,64,256,8,8,64,Non-Toxic,256,256,512,128,128,100,256,64,102,64,MIC (Mycobacterium kansasii): 256 µg/mL; MIC [16]: 128 µg/mL
O=C(O)c1cn(C2CC2)c2cc(N3CCNCC3)c(F)cc2c1=O [CIPROFLOXACIN],,,< 0.0625,,0.0625,< 0.0625,,,,,,,,0.125,,,< 0.0625,0.125,,,
COc1cccc2c1C(=O)c1c(O)c3c(c(O)c1C2=O)C[C@@](O)(C(=O)CO)C[C@@H]3O[C@H]1C[C@H](N)[C@H](O)[C@H](C)O1 [DOXORUBICIN],,,,,,,,,,,,,,,,0.23,,,2.21,,
